# Only some compounds are listed: those with a hit (about 3.5% of all), similar ones and a draw of the others.
# RGS4 block: inhibitors of human RGS4; hit rate 0.45% among 310,000; B-score at 10 µM; P49798; AID 463165; HEK293 M3R/RGS4 inducible, Fluo-4 calcium flux; stronger effect = higher value; triggered by carbachol at its EC20;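 active = B-score, a plate-corrected calcium signal, over three deviations above library mean, with baseline fluorescence within five deviations of library mean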;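 also: RGS4 expression induced by doxycycline in cells with stable M3 receptor; B-score is computed from the integrated fluorescence ratio over baseline after carbachol; higher B-score means a larger calcium signal and so more RGS4 inhibition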
# Target sequence (P49798 whole entry, looked up): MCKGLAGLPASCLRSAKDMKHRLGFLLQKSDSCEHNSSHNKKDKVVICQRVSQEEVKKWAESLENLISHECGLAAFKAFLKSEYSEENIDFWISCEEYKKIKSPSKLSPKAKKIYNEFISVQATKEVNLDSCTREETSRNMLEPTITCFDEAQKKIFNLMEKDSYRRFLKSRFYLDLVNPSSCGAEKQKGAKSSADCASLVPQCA
# MrgX1 ag: human MrgX1 receptor agonism, primary screen | Q96LB2 | MrgX1-HEK293 cells, Fluo-4 calcium fluorescence, agonist mode; stronger effect = higher value | B-score at 10 µM | hit rate 0.44% among 310,000;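 active = calcium response B-score plate-corrected fluorescence ratio at least 3 library SD, with starting fluorescence B-score inside 5 SD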
# Target sequence (Q96LB2 whole entry, looked up): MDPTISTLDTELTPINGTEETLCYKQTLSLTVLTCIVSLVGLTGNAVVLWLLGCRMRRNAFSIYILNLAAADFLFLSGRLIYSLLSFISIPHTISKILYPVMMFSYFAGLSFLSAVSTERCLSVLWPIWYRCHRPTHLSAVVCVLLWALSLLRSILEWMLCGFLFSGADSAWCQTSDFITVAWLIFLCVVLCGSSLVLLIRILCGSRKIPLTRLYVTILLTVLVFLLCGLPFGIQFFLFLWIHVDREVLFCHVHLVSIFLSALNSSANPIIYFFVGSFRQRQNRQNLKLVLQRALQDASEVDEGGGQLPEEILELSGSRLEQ
#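 System – MrgX1-expressing HEK293 cells · Incubation – cells plated overnight, dye loaded 0.5 h 37 °C, 0.5 h room temperature · Technique – kinetic Fluo-4 NW fluorescence of intracellular calcium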
# MrgX1 antagonist: blocks BAM8-22 activation of human MrgX1 receptor; Q96LB2; B-score at 10 µM; hit rate 1.3% among 310,000; MRGX1-HEK293 calcium flux, Fluo-4, BAM8-22 antagonism; stronger effect = lower value;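 active = calcium-response B-score plate-corrected more than 3 library SD below zero, starting fluorescence within 5 deviations, no agonist response on first addition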;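 also: peak minus trough fluorescence over baseline after final BAM8-22 challenge near maximal dose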
# MrgX1 allo act: human MrgX1 positive allosteric modulation, primary screen; Q96LB2; MrgX1-HEK293, Fluo-4 calcium flux, FDSS; stronger effect = higher value; B-score at 10 µM; hit rate 0.63% among 310,000; AID 588675;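 active = plate-corrected calcium response at least 3 library SD above typical, normal starting fluorescence, not activating the receptor alone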;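 also: compound read alongside a low EC10 to EC30 dose of BAM8-22 agonist; peak minus trough fluorescence over baseline measured at the second addition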
# RGS4 act: RGS4 potentiation or activation; HEK293 M3R/inducible RGS4, carbachol calcium flux Fluo4; stronger effect = lower value; B-score at 10 µM; hit rate 0.92% among 310,000;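 active = B-score of the integrated calcium signal more than 4 SD below the library mean, with starting fluorescence not abnormally high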;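 also: negative B-score means reduced calcium response which marks RGS4 activation or potentiation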
#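 Material: Inducible-RGS4 HEK293 cells carrying M3 receptor; also added: carbachol at ECmax as muscarinic agonist stimulus; incubation: compound preincubation 20 min at room temperature before agonist; signal: Fluo4-AM (2 µM) calcium-flux fluorescence, kinetic read; measure: integrated calcium ratio converted to B score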
# Hits are given with their value; i = inactive; nt = no result given.
SMILES,RGS4 block,MrgX1 ag,MrgX1 antagonist,MrgX1 allo act,RGS4 act
CCn1c2ccccc2c2cc(/C=N/n3cn[nH]c3=S)ccc21,i,i,i,i,i
CSCC[C@H](NC(=O)N1CCn2c1nc1ccccc12)C(=O)N[C@H](Cc1ccccc1)C(=O)O,i,i,-7.64,i,i
CCN1CCN(CCCNC(=O)CNC(=O)c2nn(-c3ccc(OC)cc3OC)c(=O)c3ccccc23)CC1,i,i,i,i,i
COc1ccc(N2CCN(C(=O)Cc3csc(NC(=O)Nc4ccccc4OC)n3)CC2)cc1,i,i,i,i,i
CCCCN(C(=O)CSc1nnc(-c2ccccc2OC)n1C)c1c(N)n(Cc2ccccc2)c(=O)[nH]c1=O,i,i,i,i,i
NC(=S)NN=C1c2cc(OCCN3CCOCC3)ccc2-c2ccc(OCCN3CCOCC3)cc21,i,i,i,i,-7.38
CS(=O)(=O)C1=NN2C(=N)/C(=C\c3ccc(OC(=O)c4ccco4)cc3)C(=O)N=C2S1,i,i,i,12,i
NNC(=O)c1ccc(CSc2nc3ccccc3[nH]2)cc1,i,i,i,i,i
COc1ccccc1NS(=O)(=O)c1ccc(C)c(C(=O)NCCCN2CCCC2=O)c1,i,i,-9.1,i,i
Cc1sc(NC(=O)c2ccco2)c(CN2CCC(C)CC2)c1C,i,i,i,i,i
COc1ccccc1OCCCN1C(=O)C(=O)c2cccc(C)c21,i,28,i,i,i
C=CCN1C(c2cccc(C(F)(F)F)c2)=CS/C1=C(/C#N)c1nnc(N2CCOCC2)n1-c1ccccc1,i,45,i,i,i
NC(=O)c1ccccc1NC(=O)c1ccoc1,i,i,i,i,i
CC1CCCC(C)N1/N=C/c1ccc(C#N)cc1 (centres undefined),i,i,i,8.4,i
Cc1cccn2c(=O)c(C(=O)NC3CC(C)CC(C)(C)C3)c(O)nc12 (centres undefined),i,i,i,i,-7.15
COc1ccccc1C1NC=C([N+](=O)[O-])C=C1[N+](=O)[O-] (centres undefined),i,29,i,i,i
O=C(Cn1nnc2ccccc21)OCC(=O)c1ccccc1,i,i,-6.12,i,i
O=[N+]([O-])c1ccc(-c2ccc(/C=N/Nc3nc(N4CCCC4)nc(N4CCCC4)n3)o2)cc1,i,34.2,i,i,i
Cc1cc(-n2cccn2)ccc1CN1CCN(C2CCCC2)C(CCO)C1 (centres undefined),i,i,i,i,i
CC1=C(C#N)c2nc(N)c(C#N)c(C)c2/C1=C\c1ccc(C)cc1,i,i,-5.9,i,i
N#CC1=C(N)n2c(s/c(=C\c3cccs3)c2=O)=C(C#N)C1c1cccs1 (centres undefined),i,i,-7.37,i,i
CCOc1ccc(C2C(C(=O)c3ccco3)=C(O)C(=O)N2CCCn2ccnc2)cc1OC (centres undefined),i,i,i,i,i
CCN(CC)CCN1C(=O)C(=O)/C(=C(/O)c2ccc(S(=O)(=O)N3CCOCC3)cc2)C1c1ccc(C(C)(C)C)cc1 (centres undefined),i,i,i,i,i
CC(OC(=O)C1=COCCO1)C(=O)Nc1ccc(Cl)cn1 (centres undefined),i,i,i,i,i
CC12CCC(C(=O)Nc3nccs3)(OC1=O)C2(C)C (centres undefined),i,i,i,i,i
SMILES,RGS4 block,MrgX1 ag,MrgX1 antagonist,MrgX1 allo act,RGS4 act
CCCc1cc(C(=O)Nc2ccc(C(=O)c3ccc(C)cc3)cc2)n(C)n1,i,i,i,i,-7.4
CC(Oc1ccc(Cl)cc1Cl)c1nc(-c2ccc(NC(=O)c3ccccn3)cc2)no1 (centres undefined),i,i,i,i,i
Cc1cc(-c2cccs2)n[nH]1,i,i,i,i,i
CCOC(=O)C(C(=O)OCC)c1cc(Br)c2noc3c2c1C(=O)c1ccccc1-3,i,i,i,i,i
CC(C)c1ccccc1NC(=O)COC(=O)/C=C/c1cccc([N+](=O)[O-])c1,i,i,i,i,i
Fc1cccc(Cc2noc(CN3CCCN(C4Cc5ccccc5C4)CC3)n2)c1,i,i,i,i,-7.5
Cc1ccc(/C=N/NC(=O)Cc2cccn2C)cc1,i,i,i,6.7,i
COc1ccc(CCn2c(C(C)C)nc3oc4ccccc4c(=O)c3c2=O)cc1,i,i,i,i,i
Cc1c(C(=O)Oc2cc(N)n(S(C)(=O)=O)n2)cccc1[N+](=O)[O-],i,i,i,6.7,i
CCOc1cc(/C=N/NC(=O)Cn2nc([N+](=O)[O-])cc2C)ccc1OCc1ccc(F)cc1,i,i,-4.9,i,i
CS(=O)(=O)Nc1ccccc1C(=O)Nc1ccccc1Cl,i,i,i,i,i
Cc1c2cnn(CC(=O)NCCCN3CC(C)CC(C)C3)c(=O)c2c(C)n1Cc1ccccc1Cl (centres undefined),i,i,-6.9,i,i
CCN(CC)CCNC(=O)c1ccc(NC(=O)/C=C/c2ccc3ccccc3n2)cc1,i,i,-8.5,i,i
CN(CCCN1CCCCC1)C(=O)c1cc(COc2ccc(F)cc2F)on1,i,i,-7.3,i,i
O=S(=O)(c1ccc(-c2ccon2)s1)N1CCN(c2ccncc2)CC1,i,53,i,i,i
CCC1CCCCN1S(=O)(=O)c1ccc(C(=O)Nc2nnc(-c3ccccc3Cl)o2)cc1 (centres undefined),i,37.9,i,i,i
CC(=O)N1CCN(c2ccc(NC(=O)C(C)Oc3ccc(Cl)cc3Cl)cc2)CC1 (centres undefined),i,i,-7.1,i,i
C=CCOc1ccc(/C=C/C(=O)OCC(=O)N2CCCc3ccccc32)cc1,i,i,-9.46,i,i
O=C(Nc1ccccc1)N1CCC(C(=O)N2CCCC(C(F)(F)F)C2)CC1 (centres undefined),i,i,i,i,i
Cn1nc(C(=O)Nc2ccccc2N2CCCC2)c2ccccc2c1=O,i,i,i,12,i
Cc1cc(C(=O)N/N=C/c2cccs2)no1,i,28,i,i,i
CC(=O)Nc1cccc(NC(=O)CSc2ncc(C(=O)Nc3ccccc3)c(=O)n2C)c1,5.76,i,i,i,i
O=C(NCC1CCCO1)C(=O)N/N=C/c1cccc(Cl)c1 (centres undefined),i,i,i,i,i
O=C(O)CC1SC(N/N=C/c2ccc(Br)cc2)NC1=O (centres undefined),i,i,-5.7,i,i
Cn1c(=O)c(C(=S)NC(=O)C2CC2)c(N)n(Cc2ccccc2)c1=O,i,i,i,i,i
SMILES,RGS4 block,MrgX1 ag,MrgX1 antagonist,MrgX1 allo act,RGS4 act
CC(C)CCN1C(=O)c2ccc(C(=O)Nc3ccccc3C(=O)O)cc2C1=O,i,i,i,i,-7.09
COC(=O)CNc1nc(-c2cccnc2)nc2ccccc12,nt,i,i,i,nt
Cc1cccn2c(=O)nc(SCC(=O)N3CCN(c4ccccc4)CC3)nc12,i,i,i,i,i
CC(O)CNCCCOc1ccc(Cl)cc1C(C)(C)C (centres undefined),i,i,i,i,i
O=C(CSc1ccc(-c2ccc(F)cc2)nn1)N1CCCc2ccccc21,i,i,i,i,-7.4
CCOC(=O)N1CCN(C(=O)c2ccc3c(=O)n(-c4cc(OC)ccc4OC)c(=S)[nH]c3c2)CC1,i,i,i,i,i

# Source: PubChem (Johns Hopkins Ion Channel Center)
